71 compounds from ChEMBL document CHEMBL4513216, “Probing the Open Global Health Chemical Diversity Library for Multistage-Active Starting Points for Next-Generation Antimalarials” (ACS Infect Dis, 2020) can be followed below.

This data set can be described thus: Toxicity liver stage against HepG2, at 10uM. The class given is cell-based. Details: test concentration 10 uM, cell line HepG2-A16-CD81EGFP. Particulars: human, HepG2-A16-CD81EGFP cells; read-out: INHIBITION
In a few lines: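 Uninfected HepG2-A16-CD81EGFP cells, 3 × 10^3 per well, 1536-well, plated on prespotted compound at 10 μM final, parasite-free screening media added to match infected plates; puromycin 10 μM positive, DMSO 0.5% negative; run in parallel with 48 h PbLuc assay at 37 °C, 5% CO2; viability by CellTiter-Glo luminescence, normalized to controls.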
Consider `CCOC(=O)N1CC(=O)N(Cc2ccc(OC)cc2)CC(O)C1` (stereo unspecified), for which the cytotoxicity at 10 µM is -2.67%.

Consider `COCCN1C(=O)c2ccc(C(=O)NCCc3c[nH]cn3)cc2C1=O`, for which the cytotoxicity at 10 µM was -7.13%.

For the compound `Cc1ccc(S(=O)(=O)c2ncccc2CN2CCN(C)CC2)cc1`, the cytotoxicity at 10 µM was -51.3%.

With `Cc1ccc(S(=O)(=O)c2ncccc2CN2CCN(CCO)CC2)cc1`, the cytotoxicity at 10 µM is -49.1%.

On to `Cc1cc(=O)[nH]c(-n2nc(C3CC3)cc2N)n1`, for which the cytotoxicity at 10 µM is -4.84%.

For `Cc1cc(=O)n(CCNS(=O)(=O)c2cccc(C(F)(F)F)c2)cn1`, the cytotoxicity at 10 µM was -6.98%.

As to `CCCN1Cc2cc(Br)ccc2OCC1=O`, the cytotoxicity at 10 µM worked out at 3.72%.

On to `CC(C)CNC(=O)c1c(-n2cnnn2)sc2c1CCCC2`, for which the cytotoxicity at 10 µM amounted to 10.8%.

As to `Nc1ncccc1C(=O)NCc1cccc(Br)c1`, the cytotoxicity at 10 µM is 42.6%.

As to `COCCNC(=O)c1sc(Nc2ccc(Cl)cn2)nc1C`, the cytotoxicity at 10 µM was 32.4%.

Take `COc1cccc(N2CCN(CC(O)c3cc(C)ccc3C)CC2)c1` (stereo unspecified): the cytotoxicity at 10 µM worked out at 4.91%.

`C=C/C=c1\c(=C/C)oc2c(NCc3ccccc3)nc(C)nc12`: the cytotoxicity at 10 µM came to 24.8%.

As for `O=C(CCn1ncc2c(Cl)cccc21)NCC1CC1`, the cytotoxicity at 10 µM is 10.6%.

`Cc1cccc(OCc2ccc(C(=O)N3N=CCC3(O)C(F)(F)F)o2)c1` (stereo unspecified): the cytotoxicity at 10 µM is 25.2%.

Turning to `CCn1cc(-c2cc(C(F)(F)F)nc(NC3CCCC3)n2)c(C)n1`, the cytotoxicity at 10 µM stood at 2.33%.

Consider `c1ccc(CCN2CCCC2c2cccc(Nc3nccs3)n2)cc1` (stereo unspecified), for which the cytotoxicity at 10 µM was found to be 8.91%.

In the case of `CCOc1ccc([C@@H]2N[C@H](c3nccs3)Cc3ccsc32)cc1OC`, the cytotoxicity at 10 µM was 38%.

With `CCCS(=O)(=O)N1CCC(n2nc(-c3cc(C)oc3C)ccc2=O)CC1`, the cytotoxicity at 10 µM is 14.6%.

Turning to `CNc1nc(C2CCN(C(=O)CC3CCCC3)C2)nc2c1CN(C)CC2` (stereo unspecified), the cytotoxicity at 10 µM was -40.4%.

With `CNc1nc(C2CCCN2C(C)=O)nc2c1CN(C1CCCC1)CC2` (stereo unspecified), the cytotoxicity at 10 µM was -9.44%.

As for `Cc1cc(CNC(=O)c2cc(NC(=O)C(C)C)ccc2Cl)no1`, the cytotoxicity at 10 µM worked out at 13.6%.

As to `CCC(O)CN1CCN(C(=O)CCSC)CC1` (stereo unspecified), the cytotoxicity at 10 µM was -3.5%.

For `COc1ccccc1CCN(C)C(C)c1nc(-c2cccnc2)no1` (stereo unspecified), the cytotoxicity at 10 µM was -2.04%.

As to `Cc1ccccc1Cc1nc(CSc2nnc(N)n2C2CC2)no1`, the cytotoxicity at 10 µM was determined as 18%.

On to `O=C(NCc1cccnc1OCC(F)(F)F)N1CCOCC1`, for which the cytotoxicity at 10 µM is -43.4%.

Consider `Cc1cc(NC(=O)NCc2ccc(S(=O)(=O)N3CCCC3)s2)no1`, for which the cytotoxicity at 10 µM is -2.24%.

Take `CN(C)c1nc(N)nc(CN2CCC(c3ccccc3)CC2)n1`: the cytotoxicity at 10 µM was 7.36%.

`CCc1nnc(C2Cc3ccccc3CN2Cc2cc(C)on2)o1` (stereo unspecified): the cytotoxicity at 10 µM was -7.77%.

With `OCCOc1ccc(NCc2cccc3[nH]ccc23)cn1`, the cytotoxicity at 10 µM came to 0.205%.

`CC(=O)N(Cc1ncc(C)o1)C1CCN(Cc2ccc(F)c(F)c2)C1` (stereo unspecified): the cytotoxicity at 10 µM is 13.4%.

Take `COc1ccc(NC(=O)CCC(C)C)c(N2CCN(C(C)=O)CC2)n1`: the cytotoxicity at 10 µM came out at 8.43%.

With `CCOc1cc(CN(C)Cc2ccccc2)ccc1OC(F)F`, the cytotoxicity at 10 µM is -14.7%.

With `CCC(C)(COc1ncccc1Cl)NCC(=O)NC1CCCCC1` (stereo unspecified), the cytotoxicity at 10 µM is 0.651%.

Consider `Cc1n[nH]c(C)c1CNC(=O)N(Cc1ccccc1)CC(C)(C)O`, for which the cytotoxicity at 10 µM was determined as 1.72%.

Take `CN1CCN(c2ccc(CO)cc2F)CC1`: the cytotoxicity at 10 µM was -42%.

For the compound `COc1ccc(CNc2c(C)nn(C(C)C)c2C)cc1`, the cytotoxicity at 10 µM was -37.1%.

Turning to `CC(C)(C)c1ccc(C2(C(=O)NCCS(N)(=O)=O)CC2)cc1`, the cytotoxicity at 10 µM came out at 0.515%.

As to `Cc1nc2c(c(NC3CC3)n1)CCN(C(=O)C1(C#N)CC1)CC2`, the cytotoxicity at 10 µM was -104%.

With `CN1CCCN(c2nccc(-c3c[nH]nc3C3CCCCC3)n2)CC1`, the cytotoxicity at 10 µM came out at 0.746%.

For the compound `CCNC(=O)[C@@H]1C[C@H](NC(=O)c2ccc(C)s2)CN1Cc1ccc(C)o1`, the cytotoxicity at 10 µM is -5.39%.

On to `Cc1ccc(-c2ccnc(N3CCC4(CC3)CNC(=O)C4)n2)c(C)n1`, for which the cytotoxicity at 10 µM is -5.3%.

Take `CCc1cnc(N)nc1NCCC(=O)NC1CCCCC1`: the cytotoxicity at 10 µM is -42.1%.

With `CC(C)(C)c1nc(CN2CCc3onc(-c4cccc(F)c4)c3C2)no1`, the cytotoxicity at 10 µM amounted to 6.2%.

Consider `Cc1ccc2nc(CN3CCC(O)(CN4CCCC4)CC3)cc(O)c2c1`, for which the cytotoxicity at 10 µM was -51.9%.

With `Cc1ncnc(NCC(C)N(C)c2ccccc2)c1C` (stereo unspecified), the cytotoxicity at 10 µM turned out to be 60.3%.

Regarding `CS(=O)(=O)c1ccc(CN2CCCC3(C2)C(=O)Nc2ccccc23)cc1` (stereo unspecified), the cytotoxicity at 10 µM is -1.3%.

For the compound `Cc1nc(-c2cc(Cl)cc3c2OC(CN)C3)c[nH]1` (stereo unspecified), the cytotoxicity at 10 µM is -1.11%.

Consider `CC(C)C1CN(c2cccc(C#N)n2)CCCN1Cc1ccc(F)cc1` (stereo unspecified), for which the cytotoxicity at 10 µM came to 10%.

In the case of `CN(Cc1cc(C2CC2)[nH]n1)C(=O)C(c1cccnc1)N1CCCC1` (stereo unspecified), the cytotoxicity at 10 µM is -48.1%.

In the case of `O=C(NCC1CCCO1)c1coc(Cn2cnc3ccccc32)n1` (stereo unspecified), the cytotoxicity at 10 µM is -3.67%.

On to `CN(Cc1n[nH]c2c1CCC2)C(=O)c1cccc(CCC(C)(C)O)c1`, for which the cytotoxicity at 10 µM was 3.01%.

Regarding `O=C1CC2(CCN(CC3CC3)CC2)CN1Cc1cc(F)cc(F)c1`, the cytotoxicity at 10 µM came to 2.34%.

For `O=C1CC(c2ccc(CO)o2)c2cnn(Cc3ccco3)c2N1` (stereo unspecified), the cytotoxicity at 10 µM is 2.77%.

Take `Cc1nc[nH]c1CN1CCOC(c2ccc(Cl)c(Cl)c2)C1` (stereo unspecified): the cytotoxicity at 10 µM was 0.833%.

Take `Cc1ccc(-c2c(C(=O)NC3CCN(C)CC3)csc2C)cc1`: the cytotoxicity at 10 µM was -130%.

Consider `CCc1ccc(C(=O)N2CCN(Cc3ccc(F)cc3)CC2)s1`, for which the cytotoxicity at 10 µM stood at 13.4%.

`O=C(Cc1ccccc1F)NCCN1CCOCC1`: the cytotoxicity at 10 µM was -46.1%.

Take `O=C1CC(c2ccccc2F)c2c(n(C3CCCC3)[nH]c2=O)N1` (stereo unspecified): the cytotoxicity at 10 µM was -5.07%.

In the case of `O=C1CC(c2ccccc2)c2cnn(C3CCCC3)c2N1` (stereo unspecified), the cytotoxicity at 10 µM turned out to be 1.5%.

`O=C(O)CCc1cc2n(n1)CCCN(C(=O)c1cc3ccccc3s1)C2`: the cytotoxicity at 10 µM stood at 0.45%.

As for `O=C1NCCN1C1CCN(CCOc2cccc3ccccc23)CC1`, the cytotoxicity at 10 µM is -5.72%.

Turning to `COc1cccc(-n2nnc(C(=O)N3CCN(C)CC3C)c2C)c1` (stereo unspecified), the cytotoxicity at 10 µM is -4.05%.

Consider `Cc1ccc(CN2Cc3ccccc3OC3(CCC(CO)CC3)C2)s1` (stereo unspecified), for which the cytotoxicity at 10 µM is -3.11%.

With `Cc1cc(C(=O)N2CCn3cc(CN4CCOCC4)nc3C2)no1`, the cytotoxicity at 10 µM was -75.7%.

For `Cc1ccc(S(=O)(=O)N2CCc3nc(C4CCNCC4)ncc3C2)cc1`, the cytotoxicity at 10 µM is -3.24%.

As to `FC1(F)CCN(Cc2cccnc2)CC12CCN(c1ccccn1)C2` (stereo unspecified), the cytotoxicity at 10 µM is 23%.

With `c1cc(COC[C@@H]2CCC[C@@]23CNCCO3)ccn1`, the cytotoxicity at 10 µM turned out to be 1.26%.

As for `Cc1ccc(CN2CCC3(CC2)CN(c2ccccc2)C(=O)CO3)o1`, the cytotoxicity at 10 µM is -116%.

Turning to `c1ccc(N2CCCC3(COCCN(c4nccs4)C3)C2)nc1` (stereo unspecified), the cytotoxicity at 10 µM was -8.89%.

Consider `CC(C)CN1CCC2(COCc3cnc(-c4ccccc4)nc32)C1` (stereo unspecified), for which the cytotoxicity at 10 µM is -103%.

As to `CCN(CC)c1ccc(C2c3c(n[nH]c3C)N=C3COC(=O)C32)cc1` (stereo unspecified), the cytotoxicity at 10 µM is 4.33%.
